# According to ChEMBL document CHEMBL1122917, “Vinblastin-23-oyl amino acid derivatives: chemistry, physicochemical data, toxicity, and antitumor activities against P388 and L1210 leukemias” (J Med Chem, 1985):
# How the values were obtained:
# Assay type in all cases: functional
# Mus musculus [1] = assay: Percent increase in life span of DBA2 mice after inoculation with L1210 leukemia intravenously at a dose of 50 mg/kg per day; conditions: route intravenous
# How it was run: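 Female DBA2 mice inoculated iv on day 0 with 10^4 L1210 cells; drugs given iv as sulfate salts in physiological saline, mostly once on day 1. %ILS from all deaths and survivors as (T/C × 100) − 100; survivors scored on days 30 and 60.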
# Mus musculus [2] = assay: Percent increase in life span at dose 70 mg/kg/day in 10 mice implanted with P388 leukemia cell line
# How it was run: (§1)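 Female DBA2 mice inoculated iv on day 0 with 10^4 P388 cells; single iv treatment on day 1 with drug as sulfate salt in physiological saline. Survival followed; %ILS from all deaths and survivors as (T/C × 100) − 100, maximal MST 30 days; survivors counted on days 30 and 60. Most experiments confirmed three times.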
# Mus musculus [3] = assay: Number of survivors of DBA2 mice on 30th day after inoculation with L1210 leukemia cell line intravenously at a dose of 50 mg/kg/day; 0/10; conditions: route intravenous
# Mus musculus [4] = assay: Percent increase in life span at dose 80 mg/kg/day in 10 mice implanted with P388 leukemia cell line; how it was run: as §1
# Mus musculus [5] = assay: Percent increase in life span at dose 40 mg/kg/day in 10 mice implanted with P388 leukemia cell line; how it was run: as §1
# Mus musculus [6] = assay: Percent increase in life span at dose 55 mg/kg/day in 10 mice implanted with P388 leukemia cell line; how it was run: as §1
# Mus musculus [7] = assay: Number of survivors on 60th day at dose mg/kg/day in 10 mice implanted with P388 leukemia cell line; 1/10
# Mus musculus [8] = assay: Number of survivors on 60th day at dose mg/kg/day in 10 mice implanted with P388 leukemia cell line; 2/10
# Mus musculus [9] = assay: Percent increase in life span at dose 60 mg/kg/day in 10 mice implanted with P388 leukemia cell line; how it was run: as §1
# Mus musculus [10] = assay: Number of survivors on 30th day at dose 40 mg/kg/day in 10 mice implanted with P388 leukemia cell line; 1/10
# Mus musculus [11] = assay: Number of survivors on 60th day at dose mg/kg/day in 10 mice implanted with P388 leukemia cell line; 7/10
# Mus musculus [12] = assay: Number of survivors on 60th day at dose mg/kg/day in 10 mice implanted with P388 leukemia cell line; 5/10
# Mus musculus [13] = assay: Number of survivors on 30th day at dose 50 mg/kg/day in 10 mice implanted with P388 leukemia cell line; 2/10
# Mus musculus [14] = assay: Number of survivors on 30th day at dose 55 mg/kg/day in 10 mice implanted with P388 leukemia cell line; 7/10
# Mus musculus [15] = assay: Number of survivors of DBA2 mice on 60th day after inoculation with L1210 leukemia cell line intravenously at a dose of 50 mg/kg/day; 0/10; conditions: route intravenous
# Mus musculus [16] = assay: Number of survivors on 30th day at dose 70 mg/kg/day in 10 mice implanted with P388 leukemia cell line; 5/10
# Mus musculus [17] = assay: Number of survivors on 30th day at dose 80 mg/kg/day in 10 mice implanted with P388 leukemia cell line; 7/10
# Mus musculus [18] = assay: Number of survivors on 30th day at dose 60 mg/kg/day in 10 mice implanted with P388 leukemia cell line; 5/10
# Mus musculus [19] = assay: Percent increase in life span at dose 50 mg/kg/day in 10 mice implanted with P388 leukemia cell line; how it was run: as §1
# Mus musculus [20] = assay: Number of survivors on 60th day at dose mg/kg/day in 10 mice implanted with P388 leukemia cell line; 4/10
# Mus musculus [21] = assay: Number of survivors on 60th day at dose 15 mg/kg/day in 10 mice implanted with P388 leukemia cell line; 0/10
# Mus musculus [22] = assay: Number of survivors on 60th day at dose 20 mg/kg/day in 10 mice implanted with P388 leukemia cell line; 0/10
# Mus musculus [23] = assay: Percent increase in life span at dose 15 mg/kg/day in 10 mice implanted with P388 leukemia cell line; how it was run: as §1
# Mus musculus [24] = assay: Percent increase in life span at dose 20 mg/kg/day in 10 mice implanted with P388 leukemia cell line; how it was run: as §1
# Mus musculus [25] = assay: Number of survivors on 60th day at dose 50 mg/kg/day in 10 mice implanted with P388 leukemia cell line; 0/10
# Mus musculus [26] = assay: Percent increase in life span at dose 30 mg/kg/day in 10 mice implanted with P388 leukemia cell line; how it was run: as §1
# Mus musculus [27] = assay: Percent increase in life span at dose 5 mg/kg/day in 10 mice implanted with P388 leukemia cell line; how it was run: as §1
# Mus musculus [28] = assay: Number of survivors on 60th day at dose 30 mg/kg/day in 10 mice implanted with P388 leukemia cell line; 0/10
# Mus musculus [29] = assay: Number of survivors on 60th day at dose 40 mg/kg/day in 10 mice implanted with P388 leukemia cell line; 0/10
# Mus musculus [30] = assay: Number of survivors on 60th day at dose 5 mg/kg/day in 10 mice implanted with P388 leukemia cell line; 0/10
# Mus musculus [31] = assay: Number of survivors on 30th day at dose 20 mg/kg/day in 10 mice implanted with P388 leukemia cell line; 0/10
# Mus musculus [32] = assay: Number of survivors on 30th day at dose 30 mg/kg/day in 10 mice implanted with P388 leukemia cell line; 0/10
# Mus musculus [33] = assay: Number of survivors on 30th day at dose 40 mg/kg/day in 10 mice implanted with P388 leukemia cell line; 0/10
# Mus musculus [34] = assay: Number of survivors on 30th day at dose 5 mg/kg/day in 10 mice implanted with P388 leukemia cell line; 0/10
# Mus musculus [35] = assay: Number of survivors on 30th day at dose 50 mg/kg/day in 10 mice implanted with P388 leukemia cell line; 0/10
# Mus musculus [36] = assay: Number of survivors on 30th day at dose 15 mg/kg/day in 10 mice implanted with P388 leukemia cell line; 0/10
# Mus musculus [37] = assay: Number of survivors on 60th day at dose 55 mg/kg/day in 10 mice implanted with P388 leukemia cell line; 0/10
# Mus musculus [38] = assay: Number of survivors on 60th day at dose 60 mg/kg/day in 10 mice implanted with P388 leukemia cell line; 0/10; how it was run: as §1
# Mus musculus [39] = assay: Number of survivors on 60th day at dose 80 mg/kg/day in 10 mice implanted with P388 leukemia cell line; 0/10
# Mus musculus [40] = assay: Percent increase in life span at dose 65 mg/kg/day in 10 mice implanted with P388 leukemia cell line; how it was run: as §1
# Mus musculus [41] = assay: Number of survivors on 60th day at dose 65 mg/kg/day in 10 mice implanted with P388 leukemia cell line; 0/10
# Mus musculus [42] = assay: Number of survivors on 60th day at dose 70 mg/kg/day in 10 mice implanted with P388 leukemia cell line; 0/10
# Mus musculus [43] = assay: Number of survivors on 30th day at dose 55 mg/kg/day in 10 mice implanted with P388 leukemia cell line; 0/10
# Mus musculus [44] = assay: Number of survivors on 30th day at dose 70 mg/kg/day in 10 mice implanted with P388 leukemia cell line; 0/10
# Mus musculus [45] = assay: Number of survivors on 30th day at dose 80 mg/kg/day in 10 mice implanted with P388 leukemia cell line; 0/10
# Mus musculus [46] = assay: Number of survivors on 30th day at dose 60 mg/kg/day in 10 mice implanted with P388 leukemia cell line; 0/10
# Mus musculus [47] = assay: Number of survivors on 30th day at dose 65 mg/kg/day in 10 mice implanted with P388 leukemia cell line; 0/10
smiles,measurement,setting,value
CCCCOC(=O)[C@H](Cc1c[nH]c2ccccc12)NC(=O)[C@@]1(O)[C@H](O)[C@]2(CC)C=CCN3CC[C@@]4(c5cc([C@@]6(C(=O)OC)C[C@H]7C[N@](CCc8c6[nH]c6ccccc86)C[C@](O)(CC)C7)c(OC)cc5N(C)[C@@]14C)[C@@H]32,ILS at 50 mg/kg/day,Mus musculus [1],44%
same,ILS at 70 mg/kg/day,Mus musculus [2],52%
same,Survivors,Mus musculus [3],0
same,ILS at 80 mg/kg/day,Mus musculus [4],> 216%
same,ILS at 40 mg/kg/day,Mus musculus [5],63%
same,ILS at 55 mg/kg/day,Mus musculus [6],> 163%
same,Survivors,Mus musculus [7],1
same,Survivors,Mus musculus [8],2
same,ILS at 60 mg/kg/day,Mus musculus [9],140%
same,Survivors,Mus musculus [10],1
same,Survivors,Mus musculus [11],7
same,Survivors,Mus musculus [12],5
same,Survivors,Mus musculus [13],2
same,Survivors,Mus musculus [14],7
same,Survivors,Mus musculus [15],0
same,Survivors,Mus musculus [16],5
same,Survivors,Mus musculus [17],7
same,Survivors,Mus musculus [18],5
same,ILS at 50 mg/kg/day,Mus musculus [19],31.6%
same,Survivors,Mus musculus [20],4
CC[C@]1(O)C[C@@H]2C[N@](CCc3c([nH]c4ccccc34)[C@@](C(=O)OC)(c3cc4c(cc3OC)N(C)[C@@]3(C)[C@@](O)(C(=O)N[C@@H](CC(C)C)C(N)=O)[C@H](O)[C@]5(CC)C=CCN6CC[C@]43[C@@H]65)C2)C1,Survivors,Mus musculus [21],0
same,Survivors,Mus musculus [22],0
same,ILS at 15 mg/kg/day,Mus musculus [23],8.7%
same,ILS at 20 mg/kg/day,Mus musculus [24],1.7%
same,Survivors,Mus musculus [25],0
same,ILS at 30 mg/kg/day,Mus musculus [26],1.7%
same,ILS at 40 mg/kg/day,Mus musculus [5],19%
same,ILS at 5 mg/kg/day,Mus musculus [27],1.7%
same,Survivors,Mus musculus [28],0
same,Survivors,Mus musculus [29],0
same,Survivors,Mus musculus [30],0
same,Survivors,Mus musculus [31],0
same,Survivors,Mus musculus [32],0
same,Survivors,Mus musculus [33],0
same,Survivors,Mus musculus [34],0
same,Survivors,Mus musculus [35],0
same,Survivors,Mus musculus [36],0
same,ILS at 50 mg/kg/day,Mus musculus [19],15.5%
CCCCOC(=O)[C@H](CC(C)C)NC(=O)[C@@]1(O)[C@H](O)[C@]2(CC)C=CCN3CC[C@@]4(c5cc([C@@]6(C(=O)OC)C[C@H]7C[N@](CCc8c6[nH]c6ccccc86)C[C@](O)(CC)C7)c(OC)cc5N(C)[C@@]14C)[C@@H]32,Survivors,Mus musculus [37],0
same,Survivors,Mus musculus [38],0
same,ILS at 70 mg/kg/day,Mus musculus [2],26.7%
same,ILS at 80 mg/kg/day,Mus musculus [4],27.6%
same,ILS at 55 mg/kg/day,Mus musculus [6],23%
same,Survivors,Mus musculus [39],0
same,ILS at 60 mg/kg/day,Mus musculus [9],26%
same,ILS at 65 mg/kg/day,Mus musculus [40],13.8%
same,Survivors,Mus musculus [41],0
same,Survivors,Mus musculus [42],0
same,Survivors,Mus musculus [43],0
same,Survivors,Mus musculus [44],0
same,Survivors,Mus musculus [45],0
same,Survivors,Mus musculus [46],0
same,Survivors,Mus musculus [47],0
